One data set relates to GIST-T1 cells. In words: Cell cycle analysis, GIST-T1. Format: cell-based. Conditions: P < 0.01.
For a further data set, the system named is GIST-T1/IMR cells. In words: Cell cycle analysis, GIST-T1/IMR. Conditions: DMS with IM vs only IM, P < 0.01. Format: cell-based.
Data set [1] has as its system GIST-T1 and GIST-T1/IMR cells. In words: Cell scratch assay. Format: cell-based. Conditions: DMS (10 µM, 5 h) pretreatment then IM (20 µM) vs only IM treatment, P < 0.01.
Data set [2] concerns GIST-T1 and GIST-T1/IMR cells. In words: Longitudinal migration through uncoated Matrigel. Conditions: both cell lines. Format: cell-based. The method in brief:
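Parental and resistant GIST-T1 cells were grown in RPMI 1640 with 15% FBS at 37 °C, 5% CO2. Vertical migration was scored as the number of cells passing through uncoated Matrigel.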

The subject of data set [3] is GIST-T1 and GIST-T1/IMR cells. In words: Transwell chamber invasion assay. Format: cell-based. Conditions: DMS pretreatment and then IM treatment, within 48 h. An outline of the steps:
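Parental and resistant GIST-T1 cells in RPMI 1640 with 15% FBS (37 °C, 5% CO2) were tested in a transwell chamber. Invasion within 48 h was counted as transmembrane cells.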

Data set [4] relates to GIST-T1 and GIST-T1/IMR cells. In words: Plate colony formation experiment. Format: cell-based. Conditions: P < 0.01.
The test system of data set [5] is GIST-T1 and GIST-T1/IMR cells. In words: Cell apoptosis analysis. Format: cell-based.
For data set [6], the system named is S1P, SPK1 and ABCC1 protein expression. In words: Western blot of SPK1/S1P proteins. Format: cell-based. As to conditions: after DMS blockage for 5 h. An outline of the steps: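 Lysates of parental and resistant GIST-T1 cells were probed with rabbit polyclonal anti-S1P, anti-SPK1 and anti-β-actin antibodies, plus anti-ABCC1. Bands were visualised by enhanced chemiluminescence.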
A general note: In western blotting, separated proteins are transferred to a membrane and probed.

The subject of a further data set is SPK1. As to conditions: SPK1 compared to SPK2; cited from earlier work.
Data set [7] in a line: Therapeutic drug monitoring. Format: in vivo, human. Conditions: 400 mg/qd; for concentration at 22 h: both, human, plasma, oral, Plasma concentration. An outline of the steps:
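Patients on oral drug 400 mg once daily for over 1 month (steady state) took the dose at about 12:00. Peripheral venous blood was drawn about 10:00 next morning into anticoagulant tubes and centrifuged at 5000 rpm for 5 min. Plasma was stored at −20 °C, protein-precipitated, centrifuged and injected directly for 2D-LC-UV quantitation.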

The next data set relates to GISTs. As to conditions: cited from earlier work.
The conditions of data set [8]: cited from earlier work.

Structures are written as SMILES. Where a name gives a salt, the structure may show the parent alone. Read-outs that look alike come from different tables or passages of the source. Some results are limits rather than exact numbers.

For the compound `CCCCCCCCCCCCC/C=C/[C@@H](O)[C@H](CO)N(C)C` [DMS, N,N-dimethylsphingosine], the “proportion of G0/G1 phase” value in the data set with GIST-T1 cells (GIST-T1, DMS with IM vs only IM) is “significantly lower”; in the data set on GIST-T1/IMR cells, “significantly lower”. In addition, the scratch healing rate result in data set [1] is given as “significantly decreased”. The “ability of longitudinal migration” value in data set [2] (DMS pretreatment with IM) is reported as “further block”. The “number of transmembrane cells” value in data set [3] is reported as “further reduced dramatically”. The Colony formation ability entry in data set [4] (DMS pretreatment vs IM intervention's group) is given as “further reduced”. For the same compound, the apoptosis rate entry in data set [5] (after DMS interference vs cells without DMS treatment) is recorded as “significantly higher”. Also, in data set [6], the “protein levels of S1P, ABCC1 and SPK1” value is listed as “decreased”. Moreover, the “inhibitory activity on sphingosine kinases” value with SPK1 is reported as “high inhibitory activity on SPK1 compared to SPK2”.
In the case of `Cc1ccc(NC(=O)c2ccc(CN3CCN(C)CC3)cc2)cc1Nc1nccc(-c2cccnc2)n1` [IM, Imatinib mesylate], the “difference between the highest and lowest IM concentration” value in data set [7] (29 patients) is “more than 12 fold”. In addition, the concentration at 22 h in data set [7] (OCT1 1022C > T (rs 2282143) CC, n=22) stood at 1510 ± 842 ng/mL; in data set [7] (OCT1 1022C > T (rs 2282143) TC, n=7) it was 1750 ± 1090 ng/mL; in data set [7] (OCT1 1222 A > G (rs628031) AA, n=1) it was 300 ng/mL; in data set [7] (OCT1 1222 A > G (rs628031) AG, n=10), 1820 ± 1010 ng/mL; in [7] (OCT1 1222 A > G (rs628031) GG, n=18), 1500 ± 798 ng/mL; in data set [7] (OCT1 1386C > A (rs 622342) AA, n=24), 1580 ± 801 ng/mL. The concentration at 22 h was determined as 1490 ± 1380 ng/mL in data set [7] (OCT1 1386C > A (rs 622342) AC, n=5); 961 ± 401 ng/mL in [7] (OCT1 1795G > A (rs6935207) AA, n=8); 1860 ± 978 ng/mL in [7] (OCT1 1795G > A (rs6935207) AG, n=13); 1700 ± 890 ng/mL in [7] (OCT1 1795G > A (rs6935207) GG, n=8). For the same compound, in the data set on GIST-T1 cells (exposed to IM vs control), the “proportion of G0/G1 phase” value is recorded as “higher proportion”. In addition, the longitudinal migration capacity result in [2] (20 μM of IM for 48 h, P < 0.01) is “decreased significantly”. In [4] (IM intervention vs control), the “number of colony formation” value is recorded as “significantly less than the control group”. The apoptosis rate result in data set [5] (GIST-T1 cells treated with IM alone vs control, P < 0.01) was “higher than that of the control group”. Moreover, the “GISTs patients developing secondary drug resistance” value with GISTs (after 1–3 years of IM treatment) is ~85%. In addition, in data set [8], the “pH at which IM tablets dissolve rapidly” value is reported as ≤ 5.5.
For `CNC(=O)c1cc(Oc2ccc(NC(=O)Nc3ccc(Cl)c(C(F)(F)F)c3)c(F)c2)ccn1` [regorafenib], in the data set on GISTs (use after sunitinib resistance), the “median PFS” value was 4.8 months and the objective response rate is 5.5%.
`CCn1c(=O)c(-c2cc(NC(=O)Nc3ccccc3)c(F)cc2Br)cc2cnc(NC)cc21` [ripretinib]: in the data set on GISTs (phase III trial), the “median PFS” value is 6.3 months and the objective response rate is 9%.
`CCN(CC)CCNC(=O)c1c(C)[nH]c(/C=C2\C(=O)Nc3ccc(F)cc32)c1C` [sunitinib]: in the data set on GISTs (use after IM resistance), the “median PFS” value was 9.9 months and the objective response rate was 5.5%.
